Published values of several laboratories.
Protocols differ between the studies behind these lines.
MTNR1B: Melatonin receptor type 1B (MTNR1B, Homo sapiens, UniProt P49286)
PDE4D: 3',5'-cyclic-AMP phosphodiesterase 4D (PDE4D, Homo sapiens, UniProt Q08499)

`Cc1nn(C)cc1-c1nc2c(N3CCN(Cc4ccc(Cl)cc4)CC3)c(Cl)cnc2[nH]1` gave a remaining binding of 100% (Mitogen-activated protein kinase 7 (MAPK7, Homo sapiens, UniProt Q13164); binding, competition with immobilised ligand; 1 µM).
With `NC(=O)c1cccc(-c2cccc(OC(=O)NC3CCCCC3)c2)c1` the kinact/KI was 4500 M⁻¹ s⁻¹ (Liver carboxylesterase 1 (CES1, Homo sapiens, UniProt P23141); enzyme activity, inhibitor; pH 7.4).
For `COc1ccc2cccc(C(CO)CNC(=O)CF)c2c1` (stereo not drawn), the Emax was 101% (MTNR1B; β-arrestin recruitment, agonist; MT2; 90 min).
For `Nc1ncc(-c2nc(N3CCOCC3)nc(N3CCOCC3)n2)c(C(F)F)n1`, the remaining binding was 83% (Non-receptor tyrosine-protein kinase TNK1 (TNK1, Homo sapiens, UniProt Q13470); binding, competition with immobilised ligand; 10 µM).
`CC1(C)[C@@H](O[C@H]2O[C@H](C(=O)O)[C@@H](O)[C@H](O)[C@H]2O[C@@H]2O[C@H](C(=O)O)[C@@H](O)[C@H](O)[C@H]2O)CC[C@]2(C)[C@H]3C(=O)C=C4[C@@H]5C[C@@](C)(C(=O)O)CC[C@]5(C)CC[C@@]4(C)[C@]3(C)CC[C@@H]12` gave an inhibition of 10.9% (PDE4D; enzyme activity, inhibitor, radiometric; 50 µM).
For `CC[C@H](C)[C@@H]1NC(=O)[C@@H]2CSSC[C@H](NC(=O)[C@@H](NC(=O)CN)[C@@H](C)O)C(=O)N[C@@H](CC(N)=O)C(=O)N[C@@H]([C@@H](C)O)C(=O)N3CCC[C@H]3C(=O)NCC(=O)N[C@H]3CSSC[C@H](NC(=O)[C@H](CCSC)NC(=O)[C@H](CC(C)C)NC(=O)[C@H](CCCNC(=N)N)NC(=O)CNC(=O)CNC(=O)[C@H](CC(=O)O)NC1=O)C(=O)NCC(=O)N[C@@H](CCC(=O)O)C(=O)N[C@@H]([C@@H](C)O)C(=O)N[C@H](C(=O)N[C@H](C(=O)NCC(=O)O)C(C)C)CSSC[C@H](NC(=O)[C@H]([C@@H](C)O)NC3=O)C(=O)N[C@@H](CO)C(=O)N[C@@H](Cc1c[nH]c3ccccc13)C(=O)N1CCC[C@H]1C(=O)N[C@@H](C(C)C)C(=O)N2`, the kon was 1000 to 10000 M⁻¹ s⁻¹ (Prothrombin (F2, Homo sapiens, UniProt P00734); binding, SPR).
With `C=C(C)[C@@H]1CC=C2C(=CC[C@]3(C)[C@@H]([C@@H](CCC=C(C)C)C(=O)O)[C@H](O)C[C@@]23C)[C@@]1(C)CCC(=O)O` the inhibition was 51.7% (PDE4D; enzyme activity, inhibitor, radiometric; 50 µM).
`CCN(CC)CCCC[C@H](NC(=O)[C@H](CC(C)C)NC(=O)[C@H](C)NC(=O)[C@H](Cc1ccccc1)NC(=O)c1ccc(C(C)(C)C)cc1)C(=O)N[C@@H](CO)C(=O)OC` gave a remaining binding of 95.2% (Prostaglandin E2 receptor EP4 subtype (PTGER4, Homo sapiens, UniProt P35408); ligand displacement, radioligand; 10 µM).
With `CC(C)=CCc1cc(-c2coc3cc(O)cc(O)c3c2=O)cc(O)c1O` the inhibition was 100% (PDE4D; enzyme activity, inhibitor, radiometric; 50 µM).
The Emax of `COc1ccc2[nH]cc(CCNC(=O)CI)c2c1` is reported as 123% (MTNR1B; GTPγS binding, agonist, radiometric; cell membranes).
With `O=C(O)CC(O)(CC(=O)O)C(=O)O` the inhibition was 16.6% (PDE4D; enzyme activity, inhibitor, radiometric; 5 µM).
`COc1ncccc1-c1cnn2ccc(N3CCN(C(=O)OC(C)C)CC3)nc12` has a remaining binding of 100% (Serine/threonine-protein kinase MAK (MAK, Homo sapiens, UniProt P20794); binding, competition with immobilised ligand; 1 µM).
